# Experimental data collected from several papers.
# Protocols differ between the studies behind these lines.
# Organism: Staphylococcus epidermidis
Structure (SMILES),test,test system,conditions,endpoint,value
C/C(=C\c1ccc(O)cc1)C(=O)Nc1ccc(C(=O)N[C@@H](CC(N)=O)C(=O)Nc2ccc(C(=O)Nc3ccc(C(=O)Nc4ccc(C(=O)O)cc4)c(O)c3OC(C)C)cc2)cc1,microbial growth,DSM28765,,MIC,0.25 µg/mL
O=[N+]([O-])c1ccc2c(N=Nc3ccc4ccccc4c3O)c(O)cc(S(=O)(=O)O)c2c1,"microbial growth, broth dilution",,24 h,MIC50,31 µM
O=C(O)c1cn(C2CC2)c2cc(N3CCNCC3)c(F)cc2c1=O,microbial growth,DSM28765,,MIC,0.25 µg/mL
O=C(O)CN1C(=O)/C(=C/c2ccc(-c3ccc(N(c4ccccc4)c4ccccc4)cc3)c3ccccc23)NC1=S,"microbial growth, broth dilution",ATCC12228,,MIC,> 1000 µg/mL
N#CC(=Cc1cn(-c2ccccc2)nc1-c1ccccc1)C1=NC(=O)CS1,"microbial killing, broth dilution",,,MBC,0.5 µg/mL
O=C(O)CN1C(=O)/C(=C/c2ccc(-c3ccc(N(c4ccccc4)c4ccccc4)cc3)c3ccccc23)SC1=S,"microbial killing, broth dilution",ATCC12228,,MBC,1000 µg/mL
CC(C)Oc1c(NC(=O)c2ccc(NC(=O)[C@H](CC(N)=O)NC(=O)c3ccc(NC(=O)c4ccc(C#N)cn4)cc3)cc2)ccc(C(=O)Nc2ccc(C(=O)O)cc2)c1O,microbial growth,DSM28765,,MIC,1 µg/mL
O=C1NC(=S)S/C1=C\c1ccc(-c2ccc(N(c3ccccc3)c3ccccc3)cc2)c2ccccc12,"microbial killing, broth dilution",ATCC12228,,MBC,> 1000 µg/mL
COc1cccc(OC)c1C(=O)N[C@@H]1C(=O)N2[C@@H]1SC(C)(C)[C@@H]2C(=O)O,"microbial growth, broth dilution",12228,,MIC,3.13 µM
O=C(O)c1cn(C2CC2)c2cc(N3CCNCC3)c(F)cc2c1=O,"microbial killing, broth dilution",,,MBC,0.5 µg/mL
O=[N+]([O-])c1ccc(-c2nc3cccc(O)c3[nH]2)o1,microbial killing,,,MBC,1 µg/mL
O=C(O)c1cn(C2CC2)c2cc(N3CCNCC3)c(F)cc2c1=O,"microbial growth, broth dilution",ATCC12228,,MIC,0.49 µg/mL
CCOC(=O)c1c(N)csc1-c1cn(-c2ccccc2)nc1-c1ccc(C)cc1,"microbial killing, broth dilution",,,MBC,0.125 µg/mL
